We go through five compounds from ChEMBL document CHEMBL3603779, “Identification and Optimization of Benzimidazole Sulfonamides as Orally Bioavailable Sphingosine 1-Phosphate Receptor 1 Antagonists with in Vivo Activity” (J Med Chem, 2015).

Data set [1] has as its target Sphingosine 1-phosphate receptor 3 (Homo sapiens) (UniProt Q99500). The experiment in a line: Antagonist activity against S1P3 receptor (unknown origin).
The nature of data set [2]: Intrinsic clearance in human liver microsomes pre-incubated at 37 degC for 5 mins before NADPH addition by LCMS/MS method. Type of data set: ADME. As to conditions: read-out: CLH.
A short description of data set [3]: Oral bioavailability in Han Wistar rat at 5 to 10 mg/kg by LC-MS/MS method. In kind it is ADME, organism-based. As to conditions: in vivo.
Data set [4] has as its target T1, Sphingosine 1-phosphate receptor 1 (Homo sapiens, UniProt P21453). The data set can be described thus: Antagonist activity against human S1P1 receptor expressed in human U2OS cells co-expressing GFP assessed as inhibition of S1P-induced receptor translocation. In kind it is cell-based. The method in brief: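 Cellular S1P1 translocation (internalization) assay with antagonist; EC50 reported as mean of at least three separate determinations ± standard deviation.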

The target in data set [5] is T1, Sphingosine 1-phosphate receptor 1. The data set can be described thus: Antagonist activity against S1P1 receptor (unknown origin) expressed in human U2OS cells co-expressing GFP assessed as right-ward shift of S1P-induced response. In kind it is cell-based. The essentials:
(§1)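 S1P concentration-response curves for receptor internalization run at a series of fixed antagonist concentrations, giving both curve shift and maximal internalization.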

The target is the same in data set [6]. The experiment in a line: Antagonist activity against S1P1 receptor (unknown origin) expressed in human U2OS cells co-expressing GFP assessed as reduction in maximal amount of S1P-induced receptor translocation. Type of data set: cell-based. The method in brief:
as §1

Data set [7] concerns the target T2, Cytochrome P450 3A5 (Homo sapiens, UniProt P20815). The experiment in a line: Inhibition of CYP3A5 in human liver microsomes incubated for 5 mins in presence of NADPH and specific substrates by LC/MS/MS method. In kind it is ADME. On the technique in general: Liver microsomes are vesicles of endoplasmic reticulum, rich in cytochrome P450 enzymes.
Data set [8] has as its target T3, Cytochrome P450 3A4 (Homo sapiens, UniProt P08684). The data set can be described thus: Inhibition of CYP3A4 in human liver microsomes incubated for 5 mins in presence of NADPH and specific substrates by LC/MS/MS method. In kind it is ADME.
Data set [9] addresses T2, Cytochrome P450 3A5. The experiment in a line: Induction of CYP3A5 activation in human hepatocytes at 2 uM incubated for 48 hrs using testosterone substrate. Type of data set: ADME, cell-based, Hepatocyte. The method in brief:
(§2)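 Primary human hepatocytes seeded on collagen and cultured in collagen-Matrigel sandwich. On day 3 they are treated for 48 h with DMSO, test compound at varying concentrations, or reference inducer (3-methylcholanthrene for CYP1A2, phenobarbital for CYP2B6, rifampicin for CYP3A4/5). Probe substrates are then added (phenacetin, bupropion, testosterone) and marker metabolites quantified (acetaminophen, hydroxybupropion, 6-β-hydroxytestosterone).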

Another data set concerns the target T4, Cytochrome P450 1A2 (Homo sapiens, UniProt P05177).
T4 sequence (P05177 whole entry): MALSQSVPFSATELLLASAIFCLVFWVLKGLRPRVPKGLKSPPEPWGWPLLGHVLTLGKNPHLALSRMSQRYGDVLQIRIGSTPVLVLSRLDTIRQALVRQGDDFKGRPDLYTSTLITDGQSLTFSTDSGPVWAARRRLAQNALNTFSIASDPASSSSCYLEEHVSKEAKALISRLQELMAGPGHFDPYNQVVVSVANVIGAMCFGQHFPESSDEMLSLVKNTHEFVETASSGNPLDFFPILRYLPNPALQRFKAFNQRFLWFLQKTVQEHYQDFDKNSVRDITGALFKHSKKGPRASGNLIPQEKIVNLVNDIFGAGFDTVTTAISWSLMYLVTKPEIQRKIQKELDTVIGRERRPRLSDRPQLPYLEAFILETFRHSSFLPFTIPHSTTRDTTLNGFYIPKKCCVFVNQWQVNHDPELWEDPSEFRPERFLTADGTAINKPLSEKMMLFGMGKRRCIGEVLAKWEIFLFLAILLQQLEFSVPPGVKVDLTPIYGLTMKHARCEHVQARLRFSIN
The experiment in a line: Induction of CYP1A2 activation in human hepatocytes at 0.2 to 20 uM incubated for 48 hrs using phenacetin substrate. Type of data set: ADME, cell-based, Hepatocyte. The essentials:
as §2

Data set [10] concerns the target T2, Cytochrome P450 3A5. The data set can be described thus: Induction of CYP3A5 activation in human hepatocytes at 0.2 to 20 uM incubated for 48 hrs using testosterone substrate. In kind it is ADME, cell-based, Hepatocyte. The essentials:
as §2

The target in the next data set is T5, Cytochrome P450 2B6 (Homo sapiens, UniProt P20813).
T5 sequence (P20813 whole entry): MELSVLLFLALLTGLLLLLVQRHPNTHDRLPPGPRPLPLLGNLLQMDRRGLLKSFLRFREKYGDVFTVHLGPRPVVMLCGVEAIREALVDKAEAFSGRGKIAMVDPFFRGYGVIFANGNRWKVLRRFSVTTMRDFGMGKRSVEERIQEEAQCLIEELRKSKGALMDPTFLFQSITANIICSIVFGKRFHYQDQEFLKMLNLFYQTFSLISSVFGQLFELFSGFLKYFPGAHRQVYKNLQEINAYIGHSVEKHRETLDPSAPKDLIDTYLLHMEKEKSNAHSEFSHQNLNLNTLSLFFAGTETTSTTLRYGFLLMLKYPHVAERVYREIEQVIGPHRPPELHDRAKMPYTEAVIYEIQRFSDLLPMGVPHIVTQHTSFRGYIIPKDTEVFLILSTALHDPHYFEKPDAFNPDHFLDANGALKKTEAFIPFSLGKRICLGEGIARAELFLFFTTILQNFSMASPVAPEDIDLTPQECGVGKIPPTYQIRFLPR
The data set can be described thus: Induction of CYP2B6 activation in human hepatocytes at 0.2 to 20 uM incubated for 48 hrs using bupropion substrate. Type of data set: ADME, cell-based, Hepatocyte. The essentials:
as §2

Data set [11] is described as follows: Clearance in Han Wistar rat at 2 to 4 mg/kg, iv by LC-MS/MS method. Type of data set: ADME, organism-based. To be noted: in vivo.
Data set [12] concerns the target T3, Cytochrome P450 3A4. The experiment in a line: Induction of CYP3A4 activation in human hepatocytes at 0.2 to 20 uM incubated for 48 hrs using testosterone substrate. Type of data set: ADME, cell-based, Hepatocyte. The method in brief:
as §2

The target of data set [13] is Sphingosine 1-phosphate receptor 1 (Mus musculus) (UniProt O08530). The experiment in a line: Antagonist activity against mouse S1P1 receptor expressed in human U2OS cells co-expressing GFP assessed as inhibition of S1P-induced receptor translocation. In kind it is cell-based.
Sphingosine 1-phosphate receptor 1 (Mus musculus), sequence (O08530 whole entry): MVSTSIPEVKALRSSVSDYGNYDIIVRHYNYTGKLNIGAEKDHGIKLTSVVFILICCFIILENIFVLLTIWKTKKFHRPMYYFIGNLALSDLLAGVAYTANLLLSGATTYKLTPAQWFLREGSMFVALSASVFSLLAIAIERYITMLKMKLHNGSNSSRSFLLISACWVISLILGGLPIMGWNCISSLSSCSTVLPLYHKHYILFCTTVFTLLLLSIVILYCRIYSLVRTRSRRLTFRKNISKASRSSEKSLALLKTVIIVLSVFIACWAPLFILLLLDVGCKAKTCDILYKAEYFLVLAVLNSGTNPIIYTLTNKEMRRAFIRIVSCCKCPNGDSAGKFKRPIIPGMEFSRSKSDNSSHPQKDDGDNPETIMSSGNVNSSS

Molecules are shown by their SMILES. Calls of active or inactive are those of the source. No cut-off for these calls is given here.

T2 sequence (P20815 whole entry): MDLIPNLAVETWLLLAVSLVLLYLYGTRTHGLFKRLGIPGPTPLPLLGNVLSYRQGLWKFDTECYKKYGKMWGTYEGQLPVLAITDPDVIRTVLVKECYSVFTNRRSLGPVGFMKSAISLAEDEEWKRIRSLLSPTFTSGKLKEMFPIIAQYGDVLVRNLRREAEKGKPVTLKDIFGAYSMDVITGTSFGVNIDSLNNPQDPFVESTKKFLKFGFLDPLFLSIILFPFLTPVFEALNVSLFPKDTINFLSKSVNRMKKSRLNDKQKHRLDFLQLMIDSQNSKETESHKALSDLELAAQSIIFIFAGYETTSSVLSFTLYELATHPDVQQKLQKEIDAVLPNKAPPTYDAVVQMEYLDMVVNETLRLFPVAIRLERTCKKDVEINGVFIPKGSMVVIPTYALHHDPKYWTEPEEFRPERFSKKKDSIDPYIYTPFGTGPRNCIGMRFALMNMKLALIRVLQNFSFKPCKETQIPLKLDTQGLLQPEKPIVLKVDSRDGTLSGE
T1 sequence (P21453 whole entry): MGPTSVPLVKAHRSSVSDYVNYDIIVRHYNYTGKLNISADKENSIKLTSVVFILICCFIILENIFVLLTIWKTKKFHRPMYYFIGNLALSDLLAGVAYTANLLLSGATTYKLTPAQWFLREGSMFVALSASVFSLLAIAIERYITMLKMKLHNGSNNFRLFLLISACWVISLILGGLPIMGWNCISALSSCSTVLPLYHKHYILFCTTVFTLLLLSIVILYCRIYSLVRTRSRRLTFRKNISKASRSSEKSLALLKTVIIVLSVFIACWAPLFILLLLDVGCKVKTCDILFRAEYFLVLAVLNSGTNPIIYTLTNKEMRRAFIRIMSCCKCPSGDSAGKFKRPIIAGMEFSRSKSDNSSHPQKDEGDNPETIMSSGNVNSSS
T3 sequence (P08684 whole entry): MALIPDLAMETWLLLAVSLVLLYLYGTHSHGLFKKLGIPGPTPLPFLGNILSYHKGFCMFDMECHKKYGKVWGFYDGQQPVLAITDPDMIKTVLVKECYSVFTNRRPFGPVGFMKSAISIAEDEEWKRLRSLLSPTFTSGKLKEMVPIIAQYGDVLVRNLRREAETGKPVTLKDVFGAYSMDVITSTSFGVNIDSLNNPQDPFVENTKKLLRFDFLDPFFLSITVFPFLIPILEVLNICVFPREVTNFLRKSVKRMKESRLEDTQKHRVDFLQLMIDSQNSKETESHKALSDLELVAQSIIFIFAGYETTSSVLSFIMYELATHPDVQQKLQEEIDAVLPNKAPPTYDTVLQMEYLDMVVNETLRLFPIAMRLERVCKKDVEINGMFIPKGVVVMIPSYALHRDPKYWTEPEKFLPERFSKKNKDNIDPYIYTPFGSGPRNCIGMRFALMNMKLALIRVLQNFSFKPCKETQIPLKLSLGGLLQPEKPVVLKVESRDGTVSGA
Sphingosine 1-phosphate receptor 3 (Homo sapiens), sequence (Q99500 whole entry): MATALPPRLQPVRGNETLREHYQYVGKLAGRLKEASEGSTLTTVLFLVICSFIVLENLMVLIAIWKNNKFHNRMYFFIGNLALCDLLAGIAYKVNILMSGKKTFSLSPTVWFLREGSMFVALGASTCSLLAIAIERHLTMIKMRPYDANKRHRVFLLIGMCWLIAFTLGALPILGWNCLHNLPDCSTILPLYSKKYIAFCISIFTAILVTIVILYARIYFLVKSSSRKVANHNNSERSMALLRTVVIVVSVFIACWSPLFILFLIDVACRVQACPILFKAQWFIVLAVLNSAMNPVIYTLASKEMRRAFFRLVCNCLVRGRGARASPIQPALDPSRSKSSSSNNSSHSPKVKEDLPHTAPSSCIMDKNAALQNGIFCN

On to `CCc1nnc([C@@H](C)NS(=O)(=O)c2ccc(Cl)cc2)n1CC`, for which, in data set [1], the inhibition entry was “inactive”.

As to `CCn1c([C@@H](C)NS(=O)(=O)c2ccc(Cl)cc2)nc2ccccc21`, the microsomal CLint in data set [2] is more than 100 µL/min/mg. The compound further showed a bioavailability in [3] of 5%. Also, the EC50 in data set [4] stood at 0.05 µM. The inhibition result in data set [5] and in data set [6] was “Active” in each case.

`CCn1c([C@@H](C)NS(=O)(=O)c2cccnc2)nc2ccc(C(F)(F)F)cc21`: the microsomal CLint in data set [2] is more than 100 µL/min/mg. For the same compound, the EC50 in data set [4] was 0.03 µM. Further, the IC50 on Cytochrome P450 3A5 [7] and at Cytochrome P450 3A4 [8] was 0.83 µM throughout.

For the compound `CCn1c([C@@H](C)NS(=O)(=O)c2ccc(Cl)cc2)nc2ccc(C(F)(F)F)cc21`, the Activity entry at Cytochrome P450 3A5 [9] was “Active”; at Cytochrome P450 1A2, “Not Active”; on Cytochrome P450 3A5 [10], “Dose-dependent effect”; at Cytochrome P450 2B6, “Not Active”; on Cytochrome P450 3A4 [12] it was “Dose-dependent effect”. Moreover, the microsomal CLint in data set [2] is more than 100 µL/min/mg. Further, in data set [3], the bioavailability turned out to be 43%. In addition, the EC50 in data set [4] stood at 0.005 µM. This compound yielded a clearance in data set [11] of 33 mL/min/kg. In addition, the inhibition result in [13] is “Active”.

`CCn1c([C@@H](C)NS(=O)(=O)c2ccc(F)cc2)nc2ccc(C(F)(F)F)cc21`: the microsomal CLint in data set [2] stood at 26 µL/min/mg. In addition, in [4], the EC50 came to 0.007 µM. Moreover, the inhibition result in data set [13] is “Active”.

By bioavailability is commonly meant dose-corrected exposure relative to a reference, in per cent. Lower therefore signals little systemic uptake. The EC50 is the concentration that produces a half-maximal response. For orientation: IC50 means the point on the concentration scale where inhibition reaches its midpoint. The term clearance denotes a measure of how efficiently the substance is removed, as volume per time. Read a high clearance as efficient removal.
